Measurements from ChEMBL document CHEMBL1121766, “Chemical modification of aminoglycosides. 3. Synthesis of 2"-deoxykanamycins from neamine” (1981).
≈ marks a conversion by molar mass, not a printed value.

Legend:
Escherichia coli = test: Compound was tested in vitro for antibacterial activity against Escherichia coli UC 45; assay type: functional
Outline: (§1)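 MIC by microplate broth dilution: serial twofold dilutions of antibiotic in brain-heart infusion broth, each well inoculated with standardized cell suspension to ~10^5 viable cells per mL of drug-supplemented medium. Incubated 37 °C for 20 h; MIC read as lowest concentration inhibiting visible growth.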

Klebsiella pneumoniae = test: Compound was tested in vitro for antibacterial activity against Klebsiella pneumoniae UC 58; assay type: functional; outline: as §1
Pseudomonas aeruginosa [1] = test: Compound was tested in vitro for antibacterial activity against Pseudomonas aeruginosa UC 3679; assay type: functional; outline: as §1
Pseudomonas aeruginosa [2] = test: Compound was tested in vitro for antibacterial activity against Pseudomonas aeruginosa UC 3680; assay type: functional; outline: as §1
Pseudomonas aeruginosa [3] = test: Compound was tested in vitro for antibacterial activity against Pseudomonas aeruginosa UC 3681; assay type: functional; outline: as §1
Pseudomonas aeruginosa [4] = test: Compound was tested in vitro for antibacterial activity against Pseudomonas aeruginosa UC 3682; assay type: functional; outline: as §1
Pseudomonas aeruginosa [5] = test: Compound was tested in vitro for antibacterial activity against Pseudomonas aeruginosa UC 3683; assay type: functional; outline: as §1
Pseudomonas aeruginosa [6] = test: Compound was tested in vitro for antibacterial activity against Pseudomonas aeruginosa UC 6436; assay type: functional; outline: as §1
Pseudomonas aeruginosa [7] = test: Compound was tested in vitro for antibacterial activity against Pseudomonas aeruginosa UC 95; assay type: functional; outline: as §1
Proteus mirabilis = test: Compound was tested in vitro for antibacterial activity against Proteus mirabilis UC 6671; assay type: functional; outline: as §1
Proteus vulgaris = test: Compound was tested in vitro for antibacterial activity against Proteus vulgaris UC 93; assay type: functional; outline: as §1
Salmonella typhi = test: Compound was tested in vitro for antibacterial activity against Salmonella typhi UC 215; assay type: functional, Salmonella enterica subsp. enterica serovar Typhi; conditions: Salmonella enterica
Outline: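 Microplate broth dilution: serial twofold antibiotic dilutions in brain-heart infusion broth, inoculated with a standardized cell suspension to a final ~10^5 viable cells per mL. Incubated 37 °C for 20 h. MIC read as the lowest concentration that inhibited visible growth.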

[8] = Compound was tested in vitro for antibacterial activity against Salmonella schottmuelleri UC 126; assay type: functional; outline: as §1
Enterococcus faecalis = test: Compound was tested in vitro for antibacterial activity against Streptococcus faecalis UC 694; assay type: functional; outline: as §1
Serratia marcescens = test: Compound was tested in vitro for antibacterial activity against Serratia marcescens UC 131; assay type: functional; outline: as §1
Streptococcus pneumoniae = test: Compound was tested in vitro for antibacterial activity against Streptococcus pneumoniae UC 41; assay type: functional; outline: as §1
Staphylococcus aureus = test: Compound was tested in vitro for antibacterial activity against Staphylococcus aureus UC76; assay type: functional; outline: as §1
Streptococcus pyogenes = test: Compound was tested in vitro for antibacterial activity against Streptococcus pyogenes UC 152; assay type: functional; outline: as §1

With `NCC1CCC(N)C(OC2C(N)CC(N)C(OC3CC(N)C(O)C(CO)O3)C2O)O1` (stereo not drawn) the MIC (Escherichia coli) was 62.5 mg/L (≈ 144 µM), the MIC (Klebsiella pneumoniae) was 3.9 mg/L (≈ 8.95 µM) and the MIC (Pseudomonas aeruginosa [1]) was 7.8 mg/L (≈ 17.9 µM). It also gave an MIC (Pseudomonas aeruginosa [2]) of 7.8 mg/L (≈ 17.9 µM), an MIC (Pseudomonas aeruginosa [3]) of 15.6 mg/L (≈ 35.8 µM) and an MIC (Pseudomonas aeruginosa [4]) of 15.6 mg/L (≈ 35.8 µM). The MIC (Pseudomonas aeruginosa [5]) was 7.8 mg/L (≈ 17.9 µM), the MIC (Pseudomonas aeruginosa [6]) was > 125 mg/L and the MIC (Pseudomonas aeruginosa [7]) was 7.8 mg/L (≈ 17.9 µM). It also gave an MIC (Pseudomonas aeruginosa [7]; Pseudomonas aeruginosa, read-out: MIC) of 15.6 mg/L (≈ 35.8 µM), an MIC (Proteus mirabilis) of 62.5 mg/L (≈ 144 µM) and an MIC (Proteus vulgaris) of 31.2 mg/L (≈ 71.6 µM). It also gave an MIC (Salmonella typhi) of 15.6 mg/L (≈ 35.8 µM), an MIC [8] of 15.6 mg/L (≈ 35.8 µM) and an MIC (Enterococcus faecalis) of 250 mg/L (≈ 574 µM). For the same molecule, the MIC (Serratia marcescens) was 15.6 mg/L (≈ 35.8 µM), the MIC (Streptococcus pneumoniae) was 250 mg/L (≈ 574 µM) and the MIC (Staphylococcus aureus) was < 1 mg/L. The MIC (Streptococcus pyogenes) was 7.8 mg/L (≈ 17.9 µM).

Molecule `NCC1OC(OC2C(N)CC(N)C(OC3CC(N)C(O)C(CO)O3)C2O)C(N)C(O)C1O` (stereo not drawn) has an MIC (Escherichia coli) of 31.2 mg/L (≈ 66.7 µM), an MIC (Klebsiella pneumoniae) of 3.9 mg/L (≈ 8.34 µM) and an MIC (Proteus mirabilis) of 62.5 mg/L (≈ 134 µM). It also gave an MIC [8] of 15.6 mg/L (≈ 33.4 µM), an MIC (Enterococcus faecalis) of 1000 mg/L (≈ 2140 µM) and an MIC (Serratia marcescens) of 31.2 mg/L (≈ 66.7 µM). The MIC (Streptococcus pneumoniae) was 500 mg/L (≈ 1070 µM), the MIC (Staphylococcus aureus) was 3.9 mg/L (≈ 8.34 µM) and the MIC (Streptococcus pyogenes) was 15.6 mg/L (≈ 33.4 µM).
